How the values were obtained:
Format in all cases: functional
Campylobacter coli [1] = assay: Antibacterial activity against Campylobacter coli assessed as resistant isolates by NCCLS agar doubling dilution method
Method in brief: (§1)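 MICs by agar doubling dilution following the NCCLS (CLSI) Campylobacter Working Group procedure, with C. jejuni NCTC 11168 and C. coli NCTC 11366 as controls. Isolates came from UK chicken flocks, 2000–2006. Isolates were designated resistant at an ampicillin cutoff of 8 μg/ml. Enterobacteriaceae guidelines (BSAC, CLSI) were used as reference for the other agents.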

Campylobacter jejuni [2] = assay: Antibacterial activity against Campylobacter jejuni assessed as resistant isolates by NCCLS agar doubling dilution method; method in brief: as §1
Campylobacter jejuni [3] = assay: Antibacterial activity against Campylobacter jejuni by NCCLS agar doubling dilution method
Method in brief: (§2)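 MICs by agar doubling dilution following the NCCLS (CLSI) Campylobacter Working Group procedure, applied to ampicillin- and amoxicillin-resistant isolates from UK chicken flocks (2000–2006). C. jejuni NCTC 11168 and C. coli NCTC 11366 served as control strains. Resistance was called at an ampicillin cutoff of 8 μg/ml. Other agents were judged against Enterobacteriaceae guidelines (BSAC, CLSI).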

Campylobacter coli [4] = assay: Antibacterial activity against Campylobacter coli by NCCLS agar doubling dilution method; method in brief: as §2
Campylobacter jejuni [5] = assay: Antibacterial activity against bla gene-positive and nitrocefin reaction-negative beta-lactamase harboring Campylobacter jejuni NCTC 11168 by NCCLS agar doubling dilution method
Method in brief: (§3)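 MICs of β-lactams by agar doubling dilution following the NCCLS (CLSI) Campylobacter Working Group procedure, with C. jejuni NCTC 11168 and C. coli NCTC 11366 as controls. Isolates were from UK poultry flocks. β-Lactamase status was set by Cj0299 PCR (281-bp amplimer) and by a nitrocefin colour change of sonicated lysate within 5 min, or within 30 min on repeat.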

Campylobacter jejuni [6] = assay: Antibacterial activity against Campylobacter jejuni isolate P270 harboring blaOXA-61::cat gene by NCCLS agar doubling dilution method
Campylobacter jejuni [7] = assay: Antibacterial activity against bla gene-negative and nitrocefin reaction-negative beta-lactamase harboring Campylobacter jejuni isolate P835 by NCCLS agar doubling dilution method; method in brief: as §3
Campylobacter jejuni [8] = assay: Antibacterial activity against bla gene-negative and nitrocefin reaction-negative beta-lactamase harboring Campylobacter jejuni isolate P850 by NCCLS agar doubling dilution method; method in brief: as §3
Campylobacter jejuni [9] = assay: Antibacterial activity against bla gene-negative and nitrocefin reaction-negative beta-lactamase harboring Campylobacter jejuni isolate P1962 by NCCLS agar doubling dilution method; method in brief: as §3
Campylobacter jejuni [10] = assay: Antibacterial activity against bla gene-positive and nitrocefin reaction-positive beta-lactamase harboring Campylobacter jejuni isolate P285 by NCCLS agar doubling dilution method
Method in brief: (§4)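 MICs by agar doubling dilution per the NCCLS (now CLSI) Campylobacter Working Group method. Isolates came from UK chicken flocks (feces, ceca or farm environment), 2000–2006. C. jejuni NCTC 11168 and C. coli NCTC 11366 served as control strains. The ampicillin resistance cutoff was 8 μg/ml; BSAC/CLSI Enterobacteriaceae guidelines were used for other agents.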

Campylobacter jejuni [11] = assay: Antibacterial activity against bla gene-positive and nitrocefin reaction-positive beta-lactamase harboring Campylobacter jejuni isolate P286 by NCCLS agar doubling dilution method; method in brief: as §4
Campylobacter jejuni [12] = assay: Antibacterial activity against bla gene-positive and nitrocefin reaction-positive beta-lactamase harboring Campylobacter jejuni isolate P305 by NCCLS agar doubling dilution method; method in brief: as §4
Campylobacter jejuni [13] = assay: Antibacterial activity against bla gene-positive and nitrocefin reaction-positive beta-lactamase harboring Campylobacter jejuni isolate P316 by NCCLS agar doubling dilution method; method in brief: as §4
Campylobacter jejuni [14] = assay: Antibacterial activity against bla gene-positive and nitrocefin reaction-positive beta-lactamase harboring Campylobacter jejuni isolate P338 by NCCLS agar doubling dilution method; method in brief: as §4
Campylobacter jejuni [15] = assay: Antibacterial activity against Campylobacter jejuni isolate P338 harboring blaOXA-61::cat gene by NCCLS agar doubling dilution method
Method in brief: (§5)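 Agar doubling dilution MICs (NCCLS/CLSI Campylobacter Working Group method) against Cj0299-inactivated mutants. Mutants were made by transforming the C. jejuni isolate with pCI and selecting on Mueller-Hinton agar with 10 μg/ml chloramphenicol for 3–5 days. Chromosomal insertion was confirmed by PCR with Cj0299 and cat primers.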

Campylobacter jejuni [16] = assay: Antibacterial activity against bla gene-positive and nitrocefin reaction-positive beta-lactamase harboring Campylobacter jejuni isolate P790 by NCCLS agar doubling dilution method; method in brief: as §4
Campylobacter jejuni [17] = assay: Antibacterial activity against bla gene-positive and nitrocefin reaction-positive beta-lactamase harboring Campylobacter jejuni isolate P1093 by NCCLS agar doubling dilution method; method in brief: as §3
Campylobacter jejuni [18] = assay: Antibacterial activity against Campylobacter jejuni isolate P1093 harboring blaOXA-61::cat gene by NCCLS agar doubling dilution method; method in brief: as §5
Campylobacter jejuni [19] = assay: Antibacterial activity against bla gene-positive and nitrocefin reaction-positive beta-lactamase harboring Campylobacter jejuni isolate P1618 by NCCLS agar doubling dilution method; method in brief: as §3
Campylobacter jejuni [20] = assay: Antibacterial activity against bla gene-positive and nitrocefin reaction-positive beta-lactamase harboring Campylobacter jejuni isolate P1650 by NCCLS agar doubling dilution method; method in brief: as §3
Campylobacter jejuni [21] = assay: Antibacterial activity against bla gene-positive and nitrocefin reaction-positive beta-lactamase harboring Campylobacter jejuni isolate P1730 by NCCLS agar doubling dilution method; method in brief: as §4
Campylobacter jejuni [22] = assay: Antibacterial activity against bla gene-positive and nitrocefin reaction-negative beta-lactamase harboring Campylobacter jejuni isolate P1698 by NCCLS agar doubling dilution method; method in brief: as §3
Campylobacter jejuni [23] = assay: Antibacterial activity against bla gene-positive and nitrocefin reaction-negative beta-lactamase harboring Campylobacter jejuni isolate P1699 by NCCLS agar doubling dilution method; method in brief: as §3
Campylobacter jejuni [24] = assay: Antibacterial activity against bla gene-negative and nitrocefin reaction-positive beta-lactamase harboring Campylobacter jejuni isolate P843 by NCCLS agar doubling dilution method; method in brief: as §3
Campylobacter jejuni [25] = assay: Antibacterial activity against bla gene-negative and nitrocefin reaction-positive beta-lactamase harboring Campylobacter jejuni isolate P854 by NCCLS agar doubling dilution method; method in brief: as §3
Campylobacter coli [26] = assay: Antibacterial activity against bla gene-positive and nitrocefin reaction-positive beta-lactamase harboring Campylobacter coli isolate P321 by NCCLS agar doubling dilution method; method in brief: as §3
Campylobacter coli [27] = assay: Antibacterial activity against bla-positive and beta-lactamase-weakly positive Campylobacter coli isolate P1627 by NCCLS agar doubling dilution method; method in brief: as §4
Campylobacter coli [28] = assay: Antibacterial activity against bla gene-positive and nitrocefin reaction-positive beta-lactamase harboring Campylobacter coli isolate P1826 by NCCLS agar doubling dilution method; method in brief: as §3
Campylobacter coli [29] = assay: Antibacterial activity against Campylobacter coli by NCCLS agar doubling dilution method in presence of Tazobactam; method in brief: as §3
Campylobacter jejuni [30] = assay: Antibacterial activity against bla gene-positive and nitrocefin reaction-negative beta-lactamase harboring Campylobacter jejuni isolate NCTC 11168 by NCCLS agar doubling dilution method in presence of Tazobactam; method in brief: as §3
Campylobacter jejuni [31] = assay: Antibacterial activity against Campylobacter jejuni isolate P270 harboring blaOXA-61::cat gene by NCCLS agar doubling dilution method in presence of Tazobactam
Campylobacter jejuni [32] = assay: Antibacterial activity against bla gene-negative and nitrocefin reaction-negative beta-lactamase harboring Campylobacter jejuni isolate P835 by NCCLS agar doubling dilution method in presence of Tazobactam; method in brief: as §3
Campylobacter jejuni [33] = assay: Antibacterial activity against bla gene-negative and nitrocefin reaction-negative beta-lactamase harboring Campylobacter jejuni isolate P850 by NCCLS agar doubling dilution method in presence of Tazobactam; method in brief: as §3
Campylobacter jejuni [34] = assay: Antibacterial activity against bla gene-negative and nitrocefin reaction-negative beta-lactamase harboring Campylobacter jejuni isolate P1962 by NCCLS agar doubling dilution method in presence of Tazobactam; method in brief: as §3
Campylobacter jejuni [35] = assay: Antibacterial activity against bla gene-positive and nitrocefin reaction-positive beta-lactamase harboring Campylobacter jejuni isolate P285 by NCCLS agar doubling dilution method in presence of Tazobactam; method in brief: as §4
Campylobacter jejuni [36] = assay: Antibacterial activity against bla gene-positive and nitrocefin reaction-positive beta-lactamase harboring Campylobacter jejuni isolate P286 by NCCLS agar doubling dilution method in presence of Tazobactam; method in brief: as §4
Campylobacter jejuni [37] = assay: Antibacterial activity against bla gene-positive and nitrocefin reaction-positive beta-lactamase harboring Campylobacter jejuni isolate P316 by NCCLS agar doubling dilution method in presence of Tazobactam; method in brief: as §4
Campylobacter jejuni [38] = assay: Antibacterial activity against bla gene-positive and nitrocefin reaction-positive beta-lactamase harboring Campylobacter jejuni isolate P338 by NCCLS agar doubling dilution method in presence of Tazobactam; method in brief: as §4
Campylobacter jejuni [39] = assay: Antibacterial activity against Campylobacter jejuni isolate P338 harboring blaOXA-61::cat gene by NCCLS agar doubling dilution method in presence of Tazobactam; method in brief: as §5
Campylobacter jejuni [40] = assay: Antibacterial activity against bla gene-positive and nitrocefin reaction-positive beta-lactamase harboring Campylobacter jejuni isolate P790 by NCCLS agar doubling dilution method in presence of Tazobactam; method in brief: as §4
Campylobacter jejuni [41] = assay: Antibacterial activity against bla gene-positive and nitrocefin reaction-positive beta-lactamase harboring Campylobacter jejuni isolate P1093 by NCCLS agar doubling dilution method in presence of Tazobactam; method in brief: as §3
Campylobacter jejuni [42] = assay: Antibacterial activity against Campylobacter jejuni isolate P1093 harboring blaOXA-61::cat gene by NCCLS agar doubling dilution method in presence of Tazobactam; method in brief: as §5
Campylobacter jejuni [43] = assay: Antibacterial activity against bla gene-positive and nitrocefin reaction-positive beta-lactamase harboring Campylobacter jejuni isolate P1618 by NCCLS agar doubling dilution method in presence of Tazobactam; method in brief: as §3
Campylobacter jejuni [44] = assay: Antibacterial activity against bla gene-positive and nitrocefin reaction-positive beta-lactamase harboring Campylobacter jejuni isolate P1650 by NCCLS agar doubling dilution method in presence of Tazobactam; method in brief: as §4
Campylobacter jejuni [45] = assay: Antibacterial activity against bla gene-positive and nitrocefin reaction-positive beta-lactamase harboring Campylobacter jejuni isolate P1730 by NCCLS agar doubling dilution method in presence of Tazobactam; method in brief: as §4
Campylobacter jejuni [46] = assay: Antibacterial activity against bla gene-positive and nitrocefin reaction-negative beta-lactamase harboring Campylobacter jejuni isolate P1698 by NCCLS agar doubling dilution method in presence of Tazobactam; method in brief: as §3
Campylobacter jejuni [47] = assay: Antibacterial activity against bla gene-positive and nitrocefin reaction-negative beta-lactamase harboring Campylobacter jejuni isolate P1699 by NCCLS agar doubling dilution method in presence of Tazobactam; method in brief: as §3
Campylobacter jejuni [48] = assay: Antibacterial activity against bla gene-negative and nitrocefin reaction-positive beta-lactamase harboring Campylobacter jejuni isolate P843 by NCCLS agar doubling dilution method in presence of Tazobactam; method in brief: as §3
Campylobacter jejuni [49] = assay: Antibacterial activity against bla gene-negative and nitrocefin reaction-positive beta-lactamase harboring Campylobacter jejuni isolate P854 by NCCLS agar doubling dilution method in presence of Tazobactam; method in brief: as §3
Campylobacter coli [50] = assay: Antibacterial activity against bla gene-positive and nitrocefin reaction-positive beta-lactamase harboring Campylobacter coli isolate P321 by NCCLS agar doubling dilution method in presence of Tazobactam; method in brief: as §3
Campylobacter coli [51] = assay: Antibacterial activity against bla-positive and beta-lactamase-weakly positive Campylobacter coli isolate P1627 by NCCLS agar doubling dilution method in presence of Tazobactam; method in brief: as §4
Campylobacter coli [52] = assay: Antibacterial activity against bla gene-positive and nitrocefin reaction-positive beta-lactamase harboring Campylobacter coli isolate P1826 by NCCLS agar doubling dilution method in presence of Tazobactam; method in brief: as §3
Campylobacter jejuni [53] = assay: Antibacterial activity against Campylobacter jejuni by NCCLS agar doubling dilution method in presence of Tazobactam; method in brief: as §3

CC1(C)S[C@@H]2[C@H](NC(=O)[C@H](N)c3ccccc3)C(=O)N2[C@H]1C(=O)O [AMPICILLIN]
0.5 µg/mL: MIC (Campylobacter jejuni [6])
2 µg/mL: MIC (Campylobacter jejuni [7]) | MIC (Campylobacter jejuni [9]) | MIC (Campylobacter jejuni [15]) | MIC (Campylobacter jejuni [18])
67.4%: Activity (Campylobacter coli [1])
32 µg/mL: MIC (Campylobacter jejuni [8]) | MIC (Campylobacter jejuni [24]) | MIC (Campylobacter coli [27])
64 µg/mL: MIC50 (Campylobacter jejuni [3]) | MIC50 (Campylobacter coli [4]) | MIC (Campylobacter jejuni [10]) | MIC (Campylobacter jejuni [11]) | MIC (Campylobacter jejuni [12]) | MIC (Campylobacter jejuni [13]) | MIC (Campylobacter jejuni [14]) | MIC (Campylobacter jejuni [16]) | MIC (Campylobacter jejuni [19]) | MIC (Campylobacter jejuni [20]) | MIC (Campylobacter jejuni [21]) | MIC (Campylobacter jejuni [23])
128 µg/mL: MIC90 (Campylobacter jejuni [3]) | MIC90 (Campylobacter coli [4]) | MIC (Campylobacter jejuni [17]) | MIC (Campylobacter jejuni [22]) | MIC (Campylobacter jejuni [25]) | MIC (Campylobacter coli [26]) | MIC (Campylobacter coli [28])
47.5%: Activity (Campylobacter jejuni [2])
4 µg/mL: MIC (Campylobacter jejuni [5])

C[C@]1(Cn2ccnn2)[C@H](C(=O)O)N2C(=O)C[C@H]2S1(=O)=O [TAZOBACTAM]
4 µg/mL: MIC (Campylobacter jejuni [31])
16 µg/mL: MIC50 (Campylobacter jejuni [3]) | MIC (Campylobacter coli [4]) | MIC50 (Campylobacter coli [4]) | MIC50 (Campylobacter coli [29]) | MIC (Campylobacter jejuni [30]) | MIC (Campylobacter jejuni [45]) | MIC (Campylobacter jejuni [46]) | MIC (Campylobacter coli [51]) | MIC (Campylobacter coli [52]) | MIC50 (Campylobacter jejuni [53])
1 µg/mL: MIC (range minimum) (Campylobacter jejuni [53])
8 µg/mL: MIC (Campylobacter jejuni [39])
< 8 µg/mL: MIC (Campylobacter jejuni [47])
> 8 µg/mL: MIC (Campylobacter jejuni [33]) | MIC (Campylobacter jejuni [49])
> 16 µg/mL: MIC (Campylobacter jejuni [32]) | MIC (Campylobacter jejuni [34]) | MIC (Campylobacter jejuni [35]) | MIC (Campylobacter jejuni [36]) | MIC (Campylobacter jejuni [37]) | MIC (Campylobacter jejuni [38]) | MIC (Campylobacter jejuni [40]) | MIC (Campylobacter jejuni [48]) | MIC (Campylobacter coli [50])
32 µg/mL: MIC90 (Campylobacter jejuni [3]) | MIC90 (Campylobacter coli [4]) | MIC90 (Campylobacter coli [29]) | MIC (Campylobacter jejuni [42]) | MIC (Campylobacter jejuni [43]) | MIC (Campylobacter jejuni [44]) | MIC90 (Campylobacter jejuni [53])
256 µg/mL: MIC (Campylobacter jejuni [41])

Reference: ChEMBL document CHEMBL1649560, “Beta-lactamase-mediated beta-lactam resistance in Campylobacter species: prevalence of Cj0299 (bla OXA-61) and evidence for a novel beta-Lactamase in C. jejuni” (2009)
